Assay results as given in ChEMBL document CHEMBL4118165, “Synthesis and kinetic evaluation of ethyl acrylate and vinyl sulfone derived inhibitors for human cysteine cathepsins” (Bioorg Med Chem Lett, 2018).

Key:
[1] = target: T1, Cathepsin K (Homo sapiens) (UniProt P43235); assay: Irreversible inhibition of human cathepsin K using Z-Leu-Arg-AMC as substrate by fluorimetric analysis; details: TDE = time-dependent effect
T1 sequence (whole entry): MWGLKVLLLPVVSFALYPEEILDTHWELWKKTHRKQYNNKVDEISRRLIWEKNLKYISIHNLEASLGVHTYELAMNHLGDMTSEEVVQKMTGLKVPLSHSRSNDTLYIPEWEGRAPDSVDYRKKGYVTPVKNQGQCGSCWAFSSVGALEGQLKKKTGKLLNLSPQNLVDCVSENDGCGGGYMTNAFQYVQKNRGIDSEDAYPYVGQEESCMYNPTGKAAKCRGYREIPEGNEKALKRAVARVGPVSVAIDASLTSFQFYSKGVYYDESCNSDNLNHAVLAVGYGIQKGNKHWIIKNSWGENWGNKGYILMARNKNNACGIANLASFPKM

[2] = target: Procathepsin L (Homo sapiens) (UniProt P07711); assay: Irreversible inhibition of human cathepsin L using Z-Phe-Arg-pNA as substrate by photometric analysis; details: TDE = time-dependent effect
Sequence of Procathepsin L (Homo sapiens) (P07711 114-333 limits assumed): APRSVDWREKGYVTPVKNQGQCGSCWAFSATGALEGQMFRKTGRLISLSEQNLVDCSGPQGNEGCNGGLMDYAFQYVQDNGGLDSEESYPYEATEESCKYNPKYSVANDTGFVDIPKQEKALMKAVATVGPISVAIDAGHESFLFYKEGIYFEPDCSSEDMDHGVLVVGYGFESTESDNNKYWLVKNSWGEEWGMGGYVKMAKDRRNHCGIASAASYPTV

[3] = target: Cathepsin S (Homo sapiens) (UniProt P25774); assay: Irreversible inhibition of human cathepsin S using Z-Phe-Arg-AMC as substrate assessed as ratio of Kinac/Ki after 10 to 80 mins by fluorimetric analysis
Sequence of Cathepsin S (Homo sapiens) (P25774 115-331 limits assumed): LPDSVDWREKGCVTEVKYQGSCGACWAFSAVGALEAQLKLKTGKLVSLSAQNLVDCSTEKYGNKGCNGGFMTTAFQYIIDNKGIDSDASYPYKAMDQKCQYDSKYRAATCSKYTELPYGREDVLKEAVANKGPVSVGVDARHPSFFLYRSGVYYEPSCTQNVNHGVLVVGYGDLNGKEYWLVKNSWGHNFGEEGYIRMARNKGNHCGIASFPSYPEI

[4] = target: Procathepsin L (Homo sapiens) (UniProt P07711); assay: Irreversible inhibition of human cathepsin L using Z-Phe-Arg-pNA as substrate assessed as ratio of Kinac/Ki after 10 to 80 mins by photometric analysis
[5] = target: Cathepsin B (Homo sapiens) (UniProt P07858); assay: Irreversible inhibition of human cathepsin B using Z-Arg-Arg-pNA as substrate assessed as ratio of Kinac/Ki after 10 to 80 mins by photometric analysis
[6] = target: T1, Cathepsin K (Homo sapiens); assay: Irreversible inhibition of human cathepsin K using Z-Leu-Arg-AMC as substrate assessed as ratio of Kinac/Ki after 10 to 80 mins by fluorimetric analysis
[7] = target: Cathepsin S (Homo sapiens) (UniProt P25774); assay: Irreversible inhibition of human cathepsin S using Z-Phe-Arg-AMC as substrate by fluorimetric analysis; details: TDE = time-dependent effect
Procedure, shortened: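 Human cathepsin S monitored fluorimetrically (ex 360, em 440 nm) at 25 °C, pH 6.0. […] Progress curves were fitted non-linearly for kobs, and kinac/Ki was calculated including the [S]/Km competition term.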

[8] = target: Cathepsin B (Homo sapiens) (UniProt P07858); assay: Irreversible inhibition of human cathepsin B using Z-Arg-Arg-pNA as substrate by photometric analysis; details: TDE = time-dependent effect
Procedure, shortened: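 Human cathepsin B assayed photometrically at 405 nm, 37 °C, pH 6.0. […] Progress curves were fitted by non-linear regression to get kobs, and kinac/Ki was derived with correction for substrate competition ([S]/Km).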

inhibition [1] | inhibition [2] | Ratio [3] [M⁻¹ s⁻¹] | Ratio [4] [M⁻¹ s⁻¹] | Ratio [5] [M⁻¹ s⁻¹] | Ratio [6] [M⁻¹ s⁻¹] | inhibition [7] | inhibition [8] | SMILES
Tde | Tde | 2590 | 554 | 248 | 2890 | Tde | Tde | CCOC(=O)/C=C/CNC(=O)[C@H](CC(C)C)NC(=O)CCNC(=O)OC(C)(C)C
Tde | Tde | 879 | 3540 | 2660 | 759 | Tde | Tde | CCOC(=O)/C=C/CNC(=O)[C@H](Cc1ccccc1)NC(=O)CCNC(=O)OC(C)(C)C
Tde | Tde | 6600 | 1280 | 3090 | 11600 | Tde | Tde | CCOC(=O)/C=C/CNC(=O)[C@H](CC(C)C)NC(=O)OC(C)(C)C
Tde | Tde | 557 | 652 | 348 | 297 | Tde | Tde | CCOC(=O)/C=C/CNC(=O)[C@H](Cc1ccccc1)NC(=O)COCCOCCNC(=O)OC(C)(C)C
Tde | Tde | 30600 | 671 | 58.3 | 12500 | Tde | Tde | CC(C)C[C@H](NC(=O)CCNC(=O)OC(C)(C)C)C(=O)NC/C=C/S(=O)(=O)c1ccccc1

The remaining lines, values behind:

SMILES | inhibition [1] | inhibition [2] | Ratio [3] [M⁻¹ s⁻¹] | Ratio [4] [M⁻¹ s⁻¹] | Ratio [5] [M⁻¹ s⁻¹] | Ratio [6] [M⁻¹ s⁻¹] | inhibition [7] | inhibition [8]
CCOC(=O)/C=C/CNC(=O)[C@H](Cc1ccccc1)NC(=O)OC(C)(C)C | Tde | Tde | 525 | 1120 | 3660 | 752 | Tde | Tde
CC(C)C[C@H](NC(=O)COCCOCCNC(=O)OC(C)(C)C)C(=O)NC/C=C/S(=O)(=O)c1ccccc1 | Tde | Tde | 11900 | 3310 | 150 | 25.5 | Tde | Tde
CC(C)(C)OC(=O)NCCC(=O)N[C@@H](Cc1ccccc1)C(=O)NC/C=C/S(=O)(=O)c1ccccc1 | Tde | Tde | 13100 | 12800 | 214 | 2230 | Tde | Tde
CC(C)C[C@H](NC(=O)OC(C)(C)C)C(=O)NC/C=C/S(=O)(=O)c1ccccc1 | Tde | Tde | 28400 | 879 | 85.1 | 18300 | Tde | Tde
CC(C)(C)OC(=O)N[C@@H](Cc1ccccc1)C(=O)NC/C=C/S(=O)(=O)c1ccccc1 | Tde | Tde | 7960 | 5880 | 378 | 1320 | Tde | Tde
